Reference: ChEMBL document CHEMBL1165985, “Dihydro-beta-agarofuran sesquiterpenes and pentacyclic triterpenoids from the root bark of Osyris lanceolata” (2010)
Activity calls are given as the source filed them. No cut-off for these calls is given here.

Key:
Candida albicans = assay: Antimicrobial activity against Candida albicans ATCC 10231 by agar overlay technique; format: functional
In short: (§1)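 Adapted agar overlay technique. Strains came from a university microbiology collection. Media were nutrient broth, nutrient agar, mycological peptone and Sabouraud dextrose agar.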

[1] = system: Radical scavenging activity; assay: Antioxidant activity assessed as DPPH radical scavenging activity after 8 hrs; format: functional
In short: (§2)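 Semiquantitative TLC-based DPPH radical scavenging, followed over an 8 h period with readings at 30 min, 2 h and 8 h. Activity is expressed as the minimum inhibitory quantity (MIQ, µg) on the plate. Run in duplicate.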

Pseudomonas aeruginosa [2] = assay: Antimicrobial activity against Pseudomonas aeruginosa NCTC 10332 by agar overlay technique; format: functional; in short: as §1
Escherichia coli = assay: Antimicrobial activity against Escherichia coli ATCC 11229 by agar overlay technique; format: functional; in short: as §1
Bacillus subtilis [3] = assay: Antimicrobial activity against Bacillus subtilis ATCC 6633 by agar overlay technique; format: functional; in short: as §1
Staphylococcus aureus [4] = assay: Antimicrobial activity against Staphylococcus aureus ATCC 9144 by agar overlay technique; format: functional; in short: as §1
[5] = system: Radical scavenging activity; assay: Antioxidant activity assessed as DPPH radical scavenging activity after 2 hrs; format: functional; in short: as §2
[6] = system: Radical scavenging activity; assay: Antioxidant activity assessed as DPPH radical scavenging activity after 30 mins; format: functional; in short: as §2
Staphylococcus aureus [7] = assay: Antimicrobial activity against Staphylococcus aureus ATCC 9144 at 100 ug by agar overlay technique; format: functional, organism-based
Bacillus subtilis [8] = assay: Antimicrobial activity against Bacillus subtilis ATCC 6633 at 100 ug by agar overlay technique; format: functional, organism-based
Pseudomonas aeruginosa [9] = assay: Antimicrobial activity against Pseudomonas aeruginosa NCTC 10332 at 100 ug by agar overlay technique; format: functional, organism-based

Compound | MIC (Candida albicans) [µg] | MIC [1] [µg] | MIC (Pseudomonas aeruginosa [2]) [µg] | MIC (Escherichia coli) [µg] | MIC (Bacillus subtilis [3]) [µg] | MIC (Staphylococcus aureus [4]) [µg] | MIC [5] | MIC [6] | Activity (Staphylococcus aureus [7]) | Activity (Bacillus subtilis [8]) | Activity (Pseudomonas aeruginosa [9])
C[C@H]1C(=O)CC[C@@H]2[C@]1(C)CC[C@H]1[C@@]2(C)CC[C@@]2(C)[C@H]3C[C@@](C)(C(=O)O)CC[C@]3(C)CC[C@]12C [OCTANDRONIC ACID] | 0.01 | 10 | 0.01 | 0.01 | 0.01 | 0.5 | inactive | inactive | – | – | –
O=C(N[C@H](CO)[C@H](O)c1ccc([N+](=O)[O-])cc1)C(Cl)Cl [CHLORAMPHENICOL] | – | – | 0.001 | 0.001 | 0.001 | 0.001 | – | – | – | – | –
CC1=CC(=O)[C@H](OC(=O)c2ccoc2)[C@@]2(C)[C@@H](OC(=O)c3ccoc3)C[C@@H]3C[C@]12OC3(C)C | 10 | 10 | – | 50 | – | – | 50 µg | inactive | inactive | inactive | inactive
C[C@@H]1CC[C@H](OC(=O)c2ccoc2)[C@@]2(C)[C@@H](OC(=O)c3ccoc3)C[C@@H]3C[C@]12OC3(C)C | 0.01 | 10 | 0.5 | 10 | 0.5 | 10 | 10 µg | inactive | – | – | –
C[C@@H]1CC(=O)[C@H](OC(=O)c2ccoc2)[C@@]2(C)[C@@H](OC(=O)c3ccoc3)C[C@@H]3C[C@]12OC3(C)C | 0.5 | 10 | 10 | 10 | 10 | 50 | 10 µg | inactive | – | – | –
Clc1ccc(COC(Cn2ccnc2)c2ccc(Cl)cc2Cl)c(Cl)c1 (stereo unspecified) [MICONAZOLE] | 0.001 | – | – | – | – | – | – | – | – | – | –
C=C(C)[C@@H]1CC[C@]2(C)[C@H](CC=C3[C@@H]4C[C@](C)(C(=O)O)CC[C@]4(C)CC[C@]32C)[C@@]1(C)CCC(=O)O | 0.001 | 10 | 0.01 | 0.01 | 0.01 | 0.001 | inactive | inactive | – | – | –
O=C1O[C@H]([C@@H](O)CO)C(O)=C1O | – | 0.01 | – | – | – | – | 0.5 µg | 10 µg | – | – | –
O=C(O)c1cc(O)c(O)c(O)c1 | – | 0.01 | – | – | – | – | 0.01 µg | 0.01 µg | – | – | –
